Columns and labels:
[1] = tested on: A549; assay: Antitumour activity against human A549 cells xenografted in BALB/c nude mouse assessed as tumour weight at 30 mg/kg, ip administered every other day measured at day 26 by electronic caliper method (reference value: 1.894 g); format: functional
[2] = tested on: A549; assay: Antitumour activity against human A549 cells xenografted in BALB/c nude mouse assessed as tumour volume at 30 mg/kg, ip administered every other day measured at day 26 by electronic caliper method (reference value: 2006.37 mm3); format: functional
[3] = tested on: A549; assay: Antitumour activity against human A549 cells xenografted in BALB/c nude mouse assessed as tumour growth inhibition at 30 mg/kg, ip administered every other day measured at day 26 by electronic caliper method relative to control; format: functional; conditions: 624 h, read-out: GI
[4] = tested on: MDA-MB-231; assay: Antiproliferative activity against human MDA-MB-231 cells assessed as cell growth inhibition measured after 48 hrs by MTT assay; format: functional, cell-based; conditions: MDA-MB-231, 48 h
Outline: (§1)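 Cancer cell lines exposed to compounds for 48 h; viability read by MTT assay. IC50 reported as mean ± SD from at least three independent experiments.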

[5] = tested on: HeLa; assay: Antiproliferative activity against human HeLa cells assessed as cell growth inhibition measured after 48 hrs by MTT assay; format: functional, cell-based; outline: as §1
[6] = tested on: HepG2; assay: Antiproliferative activity against human HepG2 cells assessed as cell growth inhibition measured after 48 hrs by MTT assay; format: functional, cell-based; conditions: HepG2, 48 h; outline: as §1
[7] = tested on: HCT-116; assay: Antiproliferative activity against human HCT116 cells assessed as cell growth inhibition measured after 48 hrs by MTT assay; format: functional, cell-based; conditions: HCT-116, 48 h; outline: as §1
[8] = tested on: A549; assay: Antiproliferative activity against human A549 cells assessed as cell growth inhibition measured after 48 hrs by MTT assay; format: functional, cell-based; conditions: A549, 48 h; outline: as §1
[9] = Metabolic stability in Sprague-Dawley rat liver microsomes assessed as parent compound remaining after 90 mins in presence of NADPH by HPLC-UV-MS analysis; format: ADME, Microsome; conditions: read-out: Stability
Outline: (§2)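 Compound incubated with rat liver microsomes in buffer containing an NADPH regenerating system. Percentage of parent remaining was determined at time points up to 180 min, and half-life was derived.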

[10] = Metabolic stability in Sprague-Dawley rat liver microsomes assessed as parent compound remaining after 150 mins in presence of NADPH by HPLC-UV-MS analysis; format: ADME, Microsome; outline: as §2
[11] = in vitro; conditions: Sprague-Dawley, rat, liver microsomes
[12] = Metabolic stability in Sprague-Dawley rat liver microsomes assessed as parent compound remaining after 30 mins in presence of NADPH by HPLC-UV-MS analysis; format: ADME, Microsome; conditions: read-out: Stability; outline: as §2
[13] = Metabolic stability in Sprague-Dawley rat liver microsomes assessed as parent compound remaining after 120 mins in presence of NADPH by HPLC-UV-MS analysis; format: ADME, Microsome; conditions: read-out: Stability; outline: as §2
[14] = Half-life in Sprague-Dawley rat liver microsomes in presence of NADPH by HPLC-UV-MS analysis; format: ADME, Microsome; outline: as §2
[15] = Metabolic stability in Sprague-Dawley rat liver microsomes assessed as parent compound remaining after 60 mins in presence of NADPH by HPLC-UV-MS analysis; format: ADME, Microsome; conditions: read-out: Stability; outline: as §2
[16] = Toxicity in BALB/c nude mouse xenografted with human A549 cells assessed as effect on body weight at 30 mg/kg, ip administered every other day measured for 26 days; format: organism-based; conditions: in vivo, 624 h
[17] = Solubility of compound in water; format: physicochemical; conditions: buffer

SMILES | IC50 [4] [nM] | IC50 [5] [nM] | IC50 [6] [nM] | IC50 [7] [nM] | IC50 [8] [nM] | other results
COc1cc(C2=NCC(=O)Nc3c2ccc(OC)c3OP(=O)([O-])[O-])cc(OC)c1OC.[Na+].[Na+] | – | – | – | – | – | Activity [1]: 0.415 g; Activity [2]: 408.17 mm3; inhibition in vivo at 30 mg/kg [3]: 77.7%
COc1ccc2c(c1O)NC(=O)CN=C2c1cc(OC)c(OC)c(N(C)C)c1 | 91 | 54.9 | 52 | 53 | 66.2 | –
COc1cc(-c2cc(=O)[nH]c3c(O)c(OC)ccc23)cc(SC)c1OC | 70 | 35.5 | 51.7 | 28.8 | 61.8 | –
COc1ccc2c(c1O)NC(=O)CN=C2c1cc(OC)c(OC)c(OC)c1 | 54.6 | 18.1 | 15.7 | 16.6 | 9.15 | remaining at 1.5 h [9]: 76.2%; remaining at 2.5 h ([10]; Sprague-Dawley, liver microsomes, read-out: Stability): 55.2%; remaining at 3 h [11]: 49.9%; remaining at 0.5 h [12]: 94.3%; remaining at 2 h [13]: 65.3%; half-life [14]: 2.62 h; remaining at 1 h [15]: 85.5%
COc1cc(-c2c(C)c(=O)[nH]c3c(O)c(OC)ccc23)cc(SC)c1OC | 133 | 158 | 303 | 229 | 86 | –
COc1ccc(/C=C\c2cc(OC)c(OC)c(OC)c2)cc1OP(=O)([O-])[O-].[Na+].[Na+] [FOSBRETABULIN DISODIUM] | – | – | – | – | – | Activity [1]: 0.879 g; Activity [2]: 984.86 mm3; inhibition in vivo at 30 mg/kg [3]: 52.8%
COc1ccc(/C=C\c2cc(OC)c(OC)c(OC)c2)cc1O [COMBRETASTATIN A4] | – | – | – | – | – | remaining at 1.5 h [9]: 21.6%; Stability ([10]; microsomes, 2.5 h): Unstable; remaining at 0.5 h [12]: 66.3%; remaining at 2 h [13]: 17.9%; half-life [14]: < 1 h; remaining at 1 h [15]: 36.4%
COc1ccc2c(c1O)NC(=O)CN=C2c1cc2c(c(OC)c1)OC(C)(C)C=C2 | 69 | 34.7 | 30.5 | 13.9 | 56.2 | –
COc1cc(-c2cc(=O)[nH]c3c(O)c(OC)ccc23)cc([Se]C)c1OC | 69 | 51.7 | 22 | 124 | 60.7 | –
COc1cc(C2=NCC(=O)Nc3c2ccc(OC)c3OP(=O)([O-])[O-])cc([Se]C)c1OC.[Na+].[Na+] | – | – | – | – | – | Activity [1]: 0.201 g; Activity [16]: Non-Toxic; Activity [2]: 215.2 mm3; inhibition in vivo at 30 mg/kg [3]: 89.3%; solubility [17]: Soluble
COc1cc(C2=NCC(=O)Nc3c2ccc(OC)c3OP(=O)([O-])[O-])cc(SC)c1OC.[Na+].[Na+] | – | – | – | – | – | Activity [1]: 0.373 g; Activity [16]: Non-Toxic; Activity [2]: 369.25 mm3; inhibition in vivo at 30 mg/kg [3]: 79.3%; solubility [17]: Soluble
COc1ccc2c(c1O)NC(=O)CN=C2c1ccc(OC)c2c1OC(C)(C)C=C2 | 3710 | 1870 | 4590 | 207 | 433 | –
COc1ccc2c(c1O)NC(=O)CN=C2c1cc(OC)c(OC)c(SC)c1 | 24.7 | 16.5 | 14.2 | 10.8 | 18.7 | –
COc1ccc2c(c1O)NC(=O)C(C)N=C2c1cc(OC)c(OC)c(SC)c1 (centres undefined) | 295 | 1070 | 295 | 89 | 93 | –

— ChEMBL document CHEMBL4359917, “Design, synthesis, and biological evaluation of novel benzodiazepine derivatives as anticancer agents through inhibition of tubulin polymerization in vitro and in vivo” (Eur J Med Chem, 2019)
